Test results reported in ChEMBL document CHEMBL1146388, “1-Arylpiperazinyl-4-cyclohexylamine derived isoindole-1,3-diones as potent and selective alpha-1a/1d adrenergic receptor ligands” (Bioorg Med Chem Lett, 2007).

Tests used:
[1] = target: T1, Alpha-1D adrenergic receptor (Homo sapiens, UniProt P25100); assay: Displacement of [125]HEAT from human adrenergic alpha-1d receptor expressed in COS cells
T1 sequence (P25100 whole entry): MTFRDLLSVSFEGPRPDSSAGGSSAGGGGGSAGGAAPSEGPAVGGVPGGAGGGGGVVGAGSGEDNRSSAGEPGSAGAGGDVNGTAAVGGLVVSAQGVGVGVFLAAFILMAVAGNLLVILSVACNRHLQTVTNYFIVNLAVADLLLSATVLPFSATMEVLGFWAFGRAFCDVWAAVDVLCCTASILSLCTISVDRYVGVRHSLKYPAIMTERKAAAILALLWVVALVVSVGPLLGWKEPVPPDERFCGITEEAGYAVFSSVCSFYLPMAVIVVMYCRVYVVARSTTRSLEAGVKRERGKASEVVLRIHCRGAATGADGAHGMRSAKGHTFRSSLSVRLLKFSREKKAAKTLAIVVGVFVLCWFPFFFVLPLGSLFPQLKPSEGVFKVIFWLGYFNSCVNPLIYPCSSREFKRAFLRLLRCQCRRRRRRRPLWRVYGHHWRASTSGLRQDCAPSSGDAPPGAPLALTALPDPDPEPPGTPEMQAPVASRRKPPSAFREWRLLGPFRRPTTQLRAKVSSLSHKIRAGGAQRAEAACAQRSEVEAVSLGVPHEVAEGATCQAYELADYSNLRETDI

[2] = target: T2, Alpha-1A adrenergic receptor (Homo sapiens, UniProt P35348); assay: Displacement of [125]HEAT from human adrenergic alpha-1a receptor expressed in COS cells
T2 sequence (P35348 whole entry): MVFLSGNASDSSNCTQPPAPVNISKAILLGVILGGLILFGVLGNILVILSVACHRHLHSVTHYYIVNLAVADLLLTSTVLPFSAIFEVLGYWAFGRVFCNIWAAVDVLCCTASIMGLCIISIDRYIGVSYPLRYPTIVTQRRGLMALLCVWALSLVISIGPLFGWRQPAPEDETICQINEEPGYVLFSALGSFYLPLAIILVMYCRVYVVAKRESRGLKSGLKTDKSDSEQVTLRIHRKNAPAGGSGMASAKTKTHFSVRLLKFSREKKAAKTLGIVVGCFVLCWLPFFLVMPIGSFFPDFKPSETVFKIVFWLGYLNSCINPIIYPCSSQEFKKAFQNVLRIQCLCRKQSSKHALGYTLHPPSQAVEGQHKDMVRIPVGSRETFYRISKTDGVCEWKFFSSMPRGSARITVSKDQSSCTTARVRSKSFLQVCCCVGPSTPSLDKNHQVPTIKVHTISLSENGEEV

[3] = target: Adrenergic receptors; alpha-1 A & B (Homo sapiens) (UniProt P35348+P35368); assay: Selectivity ratio, Ki for human adrenergic alpha-1b receptor to Ki for human adrenergic alpha-1a receptor; format: protein assay
Outline: (§1)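 Competition binding against 125I-HEAT on COS cell membranes expressing cloned human α1a-, α1b- or α1d-adrenergic receptor. Affinities are reported as Ki (nM). Selectivity is expressed as Ki(α1b)/Ki(α1a) and Ki(α1b)/Ki(α1d).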

Homo sapiens = species on record: Homo sapiens; assay: Selectivity ratio, Ki for human adrenergic alpha-1b receptor to Ki for human adrenergic alpha-1d receptor
Outline: as §1

[4] = target: T3, Alpha-1B adrenergic receptor (Homo sapiens, UniProt P35368); assay: Displacement of [125]HEAT from human adrenergic alpha-1b receptor expressed in COS cells
T3 sequence (P35368 whole entry): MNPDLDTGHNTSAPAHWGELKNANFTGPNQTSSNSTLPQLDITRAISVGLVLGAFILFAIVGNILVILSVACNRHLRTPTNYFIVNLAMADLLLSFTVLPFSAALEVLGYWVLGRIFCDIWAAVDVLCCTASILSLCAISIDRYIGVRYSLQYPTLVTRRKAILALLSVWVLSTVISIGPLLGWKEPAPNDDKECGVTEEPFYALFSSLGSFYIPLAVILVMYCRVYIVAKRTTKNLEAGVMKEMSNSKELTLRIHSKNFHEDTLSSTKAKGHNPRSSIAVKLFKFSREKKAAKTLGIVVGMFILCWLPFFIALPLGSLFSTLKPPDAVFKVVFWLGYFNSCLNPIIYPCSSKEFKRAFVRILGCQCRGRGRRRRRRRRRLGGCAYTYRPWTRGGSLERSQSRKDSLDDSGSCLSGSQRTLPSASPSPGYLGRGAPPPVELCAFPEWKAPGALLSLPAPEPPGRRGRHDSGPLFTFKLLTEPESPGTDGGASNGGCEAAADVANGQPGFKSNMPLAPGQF

Structure (SMILES) | Ki [1] [nM] | Ki [2] [nM] | Ratio Ki [3] | Ratio Ki (Homo sapiens) | Ki [4] [nM]
CC(C)Oc1ccccc1N1CCN(C2CCC(N3C(=O)c4cccnc4C3=O)CC2)CC1 (stereo not drawn) | 1.5 | 0.8 | 56 | 30 | –
CC(C)Oc1ccccc1N1CCN(C2CCC(N3C(=O)c4ccncc4C3=O)CC2)CC1 (stereo not drawn) | 0.8 | 0.4 | 56 | 28 | –
CC(C)Oc1ccccc1N1CCN(C2CCC(N3C(=O)c4cc(Cl)c(Cl)cc4C3=O)CC2)CC1 (stereo not drawn) | 0.3 | – | 401 | 3610 | –
CC(C)Oc1ccccc1N1CCN(C2CCC(N3C(=O)c4ccc5ccccc5c4C3=O)CC2)CC1 (stereo not drawn) | 0.2 | 1.8 | 8 | 75 | 15
CC(C)Oc1ccccc1N1CCN(C2CCC(N3C(=O)c4c(F)c(F)c(F)c(F)c4C3=O)CC2)CC1 (stereo not drawn) | – | – | 109 | 136 | –
CC(C)Oc1ccccc1N1CCN(C2CCC(N3C(=O)c4cccc(F)c4C3=O)CC2)CC1 (stereo in doubt; 6c) [listing 1 of 2 here] | 0.09 | 0.2 | – | – | 18
CC(C)Oc1ccccc1N1CCN(C2CCC(N3C(=O)c4cccc(F)c4C3=O)CC2)CC1 (stereo in doubt; 6c) [listing 2 of 2 here] | – | – | 90 | 200 | –
CC(C)Oc1ccccc1N1CCN(C2CCC(N3C(=O)c4cccc(F)c4C3=O)CC2)CC1 (stereo in doubt; 6d) [listing 1 of 2 here] | 14.9 | 1 | – | – | 127
CC(C)Oc1ccccc1N1CCN(C2CCC(N3C(=O)c4cccc(F)c4C3=O)CC2)CC1 (stereo in doubt; 6d) [listing 2 of 2 here] | – | – | 127 | 9 | –
CC(C)Oc1ccccc1N1CCN(C2CCC(N3C(=O)c4ccc5ccc(F)cc5c4C3=O)CC2)CC1 (stereo in doubt; 6f) [listing 1 of 2 here] | 16.4 | 15 | – | – | 269
CC(C)Oc1ccccc1N1CCN(C2CCC(N3C(=O)c4ccc5ccc(F)cc5c4C3=O)CC2)CC1 (stereo in doubt; 6f) [listing 2 of 2 here] | – | – | 18 | 16 | –
CC(C)Oc1ccccc1N1CCN(C2CCC(N3C(=O)c4ccc5ccc(F)cc5c4C3=O)CC2)CC1 (stereo in doubt; 6g) [listing 1 of 2 here] | 0.5 | 3.9 | – | – | 46.5
CC(C)Oc1ccccc1N1CCN(C2CCC(N3C(=O)c4ccc5ccc(F)cc5c4C3=O)CC2)CC1 (stereo in doubt; 6g) [listing 2 of 2 here] | – | – | 12 | 93 | –
